Data on 5 compounds can be found in ChEMBL document CHEMBL1156853, “Structure-function relationships and crystal structures of the vitamin D receptor bound 2 alpha-methyl-(20S,23S)- and 2 alpha-methyl-(20S,23R)-epoxymethano-1 alpha,25-dihydroxyvitamin D3” (J Med Chem, 2010).

In series [1] the test system is Mus musculus. Kind of series: Toxicity in C57BL/6J mouse assessed as increase in serum calcium level at 0.1 ug/kg, ip administered every 2 days for 3 weeks. The series is classed as organism-based. The note with it: in vivo, 0.0001 mg/kg. The gist of the method: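 Male C57BL/6J mice, 6-7 weeks old, 6-7 per group. Ligand in sesame oil given ip at 0.1 μg/kg every second day for 3 weeks; vehicle controls received sesame oil. Serum calcium measured weekly after a 3 h fast, by clinical analyzer kit. Mean ± SEM.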

Series [2] concerns HL-60. Briefly: Induction of cell differentiation in human HL60 cells assessed as CD11c and CD14 expression after 96 hrs. The series is classed as functional, cell-based. The procedure, abridged:
(§1)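 HL60 cells plated at 4 × 10^5 cells/mL in RPMI/10% FCS at 37 °C and treated 96 h, with 0.7% ethanol control. Stained with PE-anti-CD11c and FITC-anti-CD14, and Topro-3 added to exclude dead cells. Flow cytometry counted the CD11c/CD14 double-positive subpopulation. Representative of three experiments.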

Series [3] concerns HL-60. Kind of series: Induction of cell differentiation in human HL60 cells assessed as CD11c and CD14 expression at 0.1 nM after 96 hrs relative to untreated control. The series is classed as functional. The gist of the method:
as §1

Series [4] has as its target T1, Vitamin D3 receptor (Homo sapiens) (UniProt P11473).
T1 sequence (whole entry): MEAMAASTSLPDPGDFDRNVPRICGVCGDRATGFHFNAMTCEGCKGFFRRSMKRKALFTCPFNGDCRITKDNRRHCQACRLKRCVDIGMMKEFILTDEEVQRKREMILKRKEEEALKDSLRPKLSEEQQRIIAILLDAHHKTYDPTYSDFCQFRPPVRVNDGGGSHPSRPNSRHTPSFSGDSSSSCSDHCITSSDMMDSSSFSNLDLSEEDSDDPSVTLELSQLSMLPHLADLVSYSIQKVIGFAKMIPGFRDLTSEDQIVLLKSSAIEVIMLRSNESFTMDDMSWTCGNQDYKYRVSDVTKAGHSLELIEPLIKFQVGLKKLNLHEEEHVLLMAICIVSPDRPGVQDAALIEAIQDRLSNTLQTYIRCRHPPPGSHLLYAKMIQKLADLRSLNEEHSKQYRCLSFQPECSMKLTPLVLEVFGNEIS
Briefly: Binding affinity to human VDR ligand binding domain assessed as SRC1 peptide binding dissociation constant by fluorescence anisotrophy relative to 1-alpha,25(OH)(2)D(3). The procedure, abridged:
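Steady-state fluorescence anisotropy at 20 °C. Kd obtained from anisotropy values of free peptide, peptide at each protein concentration and plateau. Representative of three experiments.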

Series [5] deals with HL-60. Kind of series: Antiproliferative activity against human HL60 cells after 96 hrs. The series is classed as functional, cell-based. The gist of the method:
(§2)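 HL60 cells grown in RPMI with 10% fetal calf serum at 37 °C without CO2. Plated at 4 × 10^5 cells/mL and exposed 96 h to various ligand concentrations, with 0.7% ethanol as control. Cells then counted; mean ± SEM.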

The subject of series [6] is HL-60. Kind of series: Antiproliferative activity against human HL60 cells at 0.1 nM after 96 hrs. The series is classed as functional, cell-based. The gist of the method: as §2
The target in series [7] is T1, Vitamin D3 receptor (Homo sapiens). Briefly: Agonist activity at GAL4 tagged human VDR ligand binding domain expressed in MCF7 cells assessed as receptor transactivation at 5 nM by luciferase reporter gene assay relative to 2alpha-methyl-(20S,23S)-epoxymethano-1 alpha,25-dihydroxyvitamin D(3). The series is classed as cell-based. The procedure, abridged:
(§3)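 Gal4 DBD fused to human VDR LBD (90-427). MCF-7 cells seeded at 10^5 per well and grown overnight in phenol red-free DMEM with 10% charcoal-treated FCS and insulin. Transfected (jetPEI) with Gal4-VDR, ptk-LUC reporter and β-galactosidase plasmid. Ligand or solvent added 10 h later in phenol red-free DMEM/10% FCS. Luciferase read 24 h after stimulation and normalized to β-galactosidase. Triplicates, at least three experiments.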

The target is the same in series [8]. Briefly: Agonist activity at GAL4 tagged human VDR ligand binding domain expressed in MCF7 cells assessed as receptor transactivation at 1 nM by luciferase reporter gene assay relative to 2alpha-methyl-(20S,23S)-epoxymethano-1 alpha,25-dihydroxyvitamin D(3). The series is classed as cell-based. The procedure, abridged: as §3
In general terms: A reporter such as luciferase makes a cellular process visible.

For series [9] the target is unchanged. Briefly: Agonist activity at GAL4 tagged human VDR ligand binding domain expressed in MCF7 cells assessed as receptor transactivation at 0.1 nM by luciferase reporter gene assay relative to 2alpha-methyl-(20S,23S)-epoxymethano-1 alpha,25-dihydroxyvitamin D(3). The series is classed as cell-based. The procedure, abridged:
as §3

Series [10] shares this target. Briefly: Agonist activity at GAL4 tagged human VDR ligand binding domain expressed in MCF7 cells assessed as receptor transactivation at 0.1 nM by luciferase reporter gene assay relative to (20S,23S)-epoxymethano-1 alpha,25-dihydroxyvitamin D(3). The series is classed as cell-based. The gist of the method: as §3
Series [11] has the same target. Briefly: Agonist activity at GAL4 tagged human VDR ligand binding domain expressed in MCF7 cells assessed as receptor transactivation at 5 nM by luciferase reporter gene assay relative to 1-alpha,25(OH)(2)D(3). The series is classed as cell-based. The gist of the method:
as §3

The target is the same in series [12]. Kind of series: Agonist activity at GAL4 tagged human VDR ligand binding domain expressed in MCF7 cells assessed as receptor transactivation at 0.1 nM by luciferase reporter gene assay relative to 1-alpha,25(OH)(2)D(3). The series is classed as cell-based. The gist of the method: as §3

Activity calls are given as the source filed them. No cut-off for these calls is given here.

Turning to `C=C1/C(=C\C=C2/CCC[C@]3(C)[C@@H]([C@@H]4C[C@H](CC(C)(C)O)CO4)CC[C@@H]23)C[C@@H](O)[C@H](C)[C@@H]1O`, the Activity entry in [1] is “Non-toxic”; in series [2], “Dose-dependent effect”; in series [5] it was “Dose-dependent effect”. For the same compound, the outcome in [3] and in series [6] was inactive. The fold change (FC) in series [4] was found to be 3.2.
Turning to `C=C1/C(=C\C=C2/CCC[C@]3(C)[C@@H]([C@@H]4C[C@@H](CC(C)(C)O)CO4)CC[C@@H]23)C[C@@H](O)C[C@@H]1O`, the Activity result in [1] is “Toxic”; in series [7] it was 73%; in series [8], 42%; in [9], 26%. The outcome in series [3] and in series [6] was inactive. The fold change (FC) in [4] came out at 0.9.
For `C=C1/C(=C\C=C2/CCC[C@]3(C)[C@@H]([C@H](C)CCCC(C)(C)O)CC[C@@H]23)C[C@@H](O)C[C@@H]1O`, the outcome in [3] and in series [6] was inactive.
As for `C=C1/C(=C\C=C2/CCC[C@]3(C)[C@@H]([C@@H]4C[C@@H](CC(C)(C)O)CO4)CC[C@@H]23)C[C@@H](O)[C@H](C)[C@@H]1O`, in series [1], the Activity result was “Toxic”. The outcome in [3], in series [11] and in series [6] was Active. The “fold change (FC)” value in series [3] came out at 10; in [4], 1.3; in series [10], 3.8; in series [12] it was 13.
In the case of `C=C1/C(=C\C=C2/CCC[C@]3(C)[C@@H]([C@@H]4C[C@H](CC(C)(C)O)CO4)CC[C@@H]23)C[C@@H](O)C[C@@H]1O`, the Activity result in series [2] and in series [5] was “Dose-dependent effect” throughout. Moreover, the outcome in series [3] and in series [6] was inactive. Moreover, in series [4], the fold change (FC) was determined as 1.7.
